These results are taken from ChEMBL document CHEMBL1138372, “Design, synthesis, and biological evaluation of new (2E,6E)-10-(dimethylamino)-3,7-dimethyl-2,6-decadien-1-ol ethers as inhibitors of human and Trypanosoma cruzi oxidosqualene cyclase” (Bioorg Med Chem Lett, 2007).

Calls of active or inactive are those of the source. The rule behind the calls is not given here.

As usually defined, the IC50 is the concentration that gives 50% inhibition. As usually defined, the inhibition is the drop in the measured response relative to a control, in per cent.

For assay [1], the system named is NIH3T3. Description: Inhibition of sterol biosynthesis in Swiss Albino mouse 3T3 cells assessed as incorporation of [2-14C]acetate in squalene at 1 uM. Type of assay: functional. Further details: scale not given: the % may be the effect or the level left. The procedure, abridged:
(§1)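 3T3 fibroblasts (7×10^4 cells) were grown 24 h in DMEM with 10% lipid-depleted serum, then preincubated 3 h with inhibitor. [2-14C]acetate (1 uCi/well) was added for a further 3 h. Cells were lysed in 0.1 N NaOH and saponified in methanolic KOH (1 h, 80 °C). Nonsaponifiable lipids were extracted and separated by TLC against sterol standards. Label is given as % of total radioactivity in sterols, mean ± SD of two experiments in duplicate.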

Assay [2] is described as follows: Inhibition of Trypanosoma cruzi oxidosqualene cyclase.
The test system of assay [3] is NIH3T3. Description: Inhibition of sterol biosynthesis in Swiss Albino mouse 3T3 cells assessed as incorporation of [2-14C]acetate in […]-dioxidosqualene at 1 uM. Further details: scale not given: the % may be the effect or the level left. It is filed as functional. The procedure, abridged: as §1
Assay [4] concerns NIH3T3. Kind of assay: Inhibition of sterol biosynthesis in Swiss Albino mouse 3T3 cells assessed as incorporation of [2-14C]acetate in 2,3-oxidosqualene at 1 uM. Type of assay: functional. Set-up: scale not given: the % may be the effect or the level left. The procedure, abridged:
as §1

The target in assay [5] is T1, Lanosterol synthase (Homo sapiens, UniProt P48449).
T1 sequence (P48449 whole entry): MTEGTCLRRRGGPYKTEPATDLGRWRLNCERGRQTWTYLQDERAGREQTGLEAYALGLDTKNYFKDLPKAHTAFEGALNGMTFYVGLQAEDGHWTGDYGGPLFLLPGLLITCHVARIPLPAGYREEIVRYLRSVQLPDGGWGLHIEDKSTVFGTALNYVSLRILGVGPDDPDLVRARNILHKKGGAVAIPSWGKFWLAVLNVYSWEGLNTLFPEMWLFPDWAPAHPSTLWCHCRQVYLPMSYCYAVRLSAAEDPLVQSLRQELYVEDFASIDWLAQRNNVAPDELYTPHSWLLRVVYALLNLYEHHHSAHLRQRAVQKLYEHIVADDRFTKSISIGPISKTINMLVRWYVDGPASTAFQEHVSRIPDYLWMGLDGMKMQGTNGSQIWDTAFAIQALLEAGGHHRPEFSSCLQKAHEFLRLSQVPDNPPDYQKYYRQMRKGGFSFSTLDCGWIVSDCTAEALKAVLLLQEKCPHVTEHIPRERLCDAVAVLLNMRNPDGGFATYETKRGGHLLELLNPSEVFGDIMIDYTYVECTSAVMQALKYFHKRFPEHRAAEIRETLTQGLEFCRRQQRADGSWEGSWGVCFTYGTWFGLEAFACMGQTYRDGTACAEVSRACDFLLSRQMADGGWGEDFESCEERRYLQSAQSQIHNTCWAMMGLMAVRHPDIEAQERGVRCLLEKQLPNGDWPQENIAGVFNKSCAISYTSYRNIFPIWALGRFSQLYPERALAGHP
Description: Inhibition of human oxidosqualene cyclase expressed in Pichia pastoris cells.

Assay [6] has as its target T2, Lanosterol synthase (Pneumocystis carinii, UniProt Q96WJ0).
T2 sequence (Q96WJ0 whole entry): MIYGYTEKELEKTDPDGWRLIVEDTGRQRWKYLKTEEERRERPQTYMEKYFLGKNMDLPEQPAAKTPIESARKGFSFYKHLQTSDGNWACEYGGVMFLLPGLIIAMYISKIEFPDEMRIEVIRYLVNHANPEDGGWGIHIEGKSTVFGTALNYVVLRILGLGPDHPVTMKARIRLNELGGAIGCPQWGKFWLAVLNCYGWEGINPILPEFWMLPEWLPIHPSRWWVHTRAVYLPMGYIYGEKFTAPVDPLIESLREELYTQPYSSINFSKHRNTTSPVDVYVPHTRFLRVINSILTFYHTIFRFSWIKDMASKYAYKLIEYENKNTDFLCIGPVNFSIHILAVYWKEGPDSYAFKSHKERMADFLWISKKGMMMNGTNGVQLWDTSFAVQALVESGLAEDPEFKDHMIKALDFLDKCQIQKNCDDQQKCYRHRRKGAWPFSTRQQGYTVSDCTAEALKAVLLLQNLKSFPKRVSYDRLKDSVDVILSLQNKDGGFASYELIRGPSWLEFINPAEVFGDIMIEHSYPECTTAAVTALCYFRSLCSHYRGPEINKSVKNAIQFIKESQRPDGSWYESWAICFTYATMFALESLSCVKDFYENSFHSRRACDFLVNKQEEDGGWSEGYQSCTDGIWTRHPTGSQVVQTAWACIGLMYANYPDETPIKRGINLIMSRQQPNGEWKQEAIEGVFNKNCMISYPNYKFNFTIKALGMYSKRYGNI
Kind of assay: Inhibition of Pneumocystis carinii oxidosqualene cyclase.

The target in assay [7] is T3, Lanosterol synthase ERG7 (Saccharomyces cerevisiae S288c, UniProt P38604).
T3 sequence (P38604 whole entry): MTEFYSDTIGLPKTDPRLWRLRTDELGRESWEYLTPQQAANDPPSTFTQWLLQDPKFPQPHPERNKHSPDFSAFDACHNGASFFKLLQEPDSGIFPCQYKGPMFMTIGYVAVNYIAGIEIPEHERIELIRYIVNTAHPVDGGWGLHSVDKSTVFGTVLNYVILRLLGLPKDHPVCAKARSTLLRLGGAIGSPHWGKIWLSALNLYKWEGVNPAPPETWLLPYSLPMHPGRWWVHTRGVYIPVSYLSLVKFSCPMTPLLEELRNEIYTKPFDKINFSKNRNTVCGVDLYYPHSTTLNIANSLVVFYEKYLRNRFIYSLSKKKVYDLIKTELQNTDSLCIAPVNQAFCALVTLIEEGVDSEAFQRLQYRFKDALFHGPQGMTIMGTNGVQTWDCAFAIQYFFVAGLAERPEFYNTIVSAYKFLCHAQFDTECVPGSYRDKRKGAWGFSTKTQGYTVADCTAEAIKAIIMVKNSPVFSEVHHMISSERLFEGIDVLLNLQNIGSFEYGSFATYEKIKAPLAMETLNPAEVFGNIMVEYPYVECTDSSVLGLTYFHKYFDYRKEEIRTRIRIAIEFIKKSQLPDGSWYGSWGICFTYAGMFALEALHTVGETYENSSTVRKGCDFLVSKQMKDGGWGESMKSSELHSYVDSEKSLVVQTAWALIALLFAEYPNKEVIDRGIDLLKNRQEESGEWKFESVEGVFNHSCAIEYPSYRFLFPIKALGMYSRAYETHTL
Description: Inhibition of Saccharomyces cerevisiae oxidosqualene cyclase.

The subject of assay [8] is NIH3T3. Description: Inhibition of sterol biosynthesis in Swiss Albino mouse 3T3 cells assessed as incorporation of [2-14C]acetate in lanosterol at 1 uM. Set-up: scale not given: the % may be the effect or the level left. It is filed as functional. The procedure, abridged:
as §1

Assay [9] has as its system NIH3T3. Description: Inhibition of sterol biosynthesis in Swiss Albino mouse 3T3 cells assessed as incorporation of [2-14C]acetate in cholesterol at 1 uM. It is filed as functional. Set-up: scale not given: the % may be the effect or the level left. The procedure, abridged:
as §1

Assay [10] concerns NIH3T3. Kind of assay: Inhibition of sterol biosynthesis in Swiss Albino mouse 3T3 cells assessed as decrease in incorporation of [2-14C]acetate in cholesterol at 50 uM. Set-up: scale not given: the % may be the effect or the level left. It is filed as functional. The procedure, abridged: as §1
Assay [11] deals with Trypanosoma cruzi. Kind of assay: Inhibition of Trypanosoma cruzi oxidosqualene cyclase at 10 uM.
Assay [12] concerns the target T4, Lanosterol synthase (Homo sapiens) (UniProt P48449).
T4 sequence (whole entry): T1 sequence (P48449 whole entry)
Kind of assay: Inhibition of human oxidosqualene cyclase expressed in Pichia pastoris cells at 10 uM.

Assay [13] addresses T5, Lanosterol synthase ERG7 (Saccharomyces cerevisiae S288c) (UniProt P38604).
T5 sequence (whole entry): T3 sequence (P38604 whole entry)
Description: Inhibition of Saccharomyces cerevisiae oxidosqualene cyclase at 10 uM.

For assay [14], the target named is T6, Lanosterol synthase (Pneumocystis carinii) (UniProt Q96WJ0).
T6 sequence (whole entry): T2 sequence (Q96WJ0 whole entry)
Description: Inhibition of Pneumocystis carinii oxidosqualene cyclase at 10 uM.

Regarding `C/C(=C\COCCCc1ccccc1)CC/C=C(\C)CCCN(C)C`, the Activity in assay [1] came out at 5.5%; in assay [3], 30.4%; in [4] it was 27.9%; in assay [8] it was 5.5%; in [9] it was 31.3%. The IC50 in assay [2] is 470 nM; in [5] it was 1100 nM; in assay [6], 330 nM; in [7], 450 nM.
Consider `C/C(=C\COCCCc1cccc2ccccc12)CC/C=C(\C)CCCN(C)C`, for which the Activity in assay [10] stood at 30%; in assay [1], 6.6%; in assay [3], 3.2%; in assay [4], 12.5%; in [8], 5%; in assay [9], 72.7%. The concentration for half-maximal inhibition (IC50) in assay [6] came out at 10000 nM. The inhibition in assay [11] and in assay [12] was less than 20% in each case. Further, the result in assay [13] was inactive.
On to `CCCCCCOC/C=C(\C)CC/C=C(\C)CCCN(C)C`, for which the Activity was 4.6% in [1]; 22.3% in assay [3]; 29.6% in assay [4]; 7.9% in assay [8]; 35.5% in [9]. Also, the IC50 came to 2700 nM in assay [2], 850 nM in assay [5], 360 nM in [6] and 1780 nM in assay [7].
For `C/C(=C\COCCCc1ccccc1)CC/C=C(\C)CCC(=O)N(C)C`, the Activity in assay [10] was more than 50%; in [1], 4.8%; in [3], 2.8%; in assay [4] it was 4.6%; in [8], 3.2%; in assay [9], 84.6%. In addition, the inhibition in assay [14], in assay [11] and in assay [12] was less than 20% throughout.
Regarding `C/C(=C\CO)CC/C=C(\C)CCCN(C)C`, the Activity in assay [10] stood at 30%; in [1], 4.1%; in assay [3] it was 1.3%; in [4], 3.9%; in assay [8] it was 2.5%; in assay [9], 88.2%. The inhibition in assay [14], in assay [11] and in assay [12] was less than 20% throughout. Further, in [13], the outcome was inactive.
Take `C/C(=C\COCCCc1ccc(-c2ccccc2)cc1)CC/C=C(\C)CCCN(C)C`: the Activity in assay [1] is 4.9%; in [3], 18%; in assay [4] it was 17.5%; in assay [8], 6.4%; in [9], 53.2%. For the same compound, the figures for the IC50 in assay [2], in assay [5] and in assay [6] were 7400 nM, 4500 nM and 1700 nM, respectively. This compound displayed an inhibition in assay [13] of less than 20%.
